Compound activity as filed in PubChem.
RGS4 act = RGS4 potentiation or activation. HEK293 M3R/inducible RGS4, carbachol calcium flux Fluo4; hits give low values. B-score at 10 µM. actives 0.92% (n = 310,000). AID 463111;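 active = B-score of the integrated calcium signal more than 4 SD below the library mean, with starting fluorescence not abnormally high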;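 note: negative B-score means reduced calcium response which marks RGS4 activation or potentiation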
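Detection: kinetic calcium fluorescence imaging with Fluo4-AM dye, 2 µM / Material: HEK293 cells with stable M3R and inducible RGS4 / Schedule: recording 10 s baseline at 1 Hz, 100 s post-agonist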
RGS4 inh = human RGS4 inhibition | AID 463165 | B-score at 10 µM | P49798 | HEK293 M3R/RGS4 inducible, Fluo-4 calcium flux; hits give high values; triggered by carbachol at its EC20 | actives 0.45% (n = 310,000);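 active = B-score, a plate-corrected calcium signal, over three deviations above library mean, with baseline fluorescence within five deviations of library mean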;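 note: RGS4 expression induced by doxycycline in cells with stable M3 receptor; B-score is computed from the integrated fluorescence ratio over baseline after carbachol; higher B-score means a larger calcium signal and so more RGS4 inhibition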
Target sequence (P49798 whole entry, looked up): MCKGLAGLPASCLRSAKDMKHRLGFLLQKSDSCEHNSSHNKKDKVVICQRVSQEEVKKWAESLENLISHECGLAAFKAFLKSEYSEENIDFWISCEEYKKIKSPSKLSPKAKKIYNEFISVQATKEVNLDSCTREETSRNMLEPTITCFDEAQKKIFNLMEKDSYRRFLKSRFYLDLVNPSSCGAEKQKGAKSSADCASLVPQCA
MrgX1 antagonist = antagonists of human MrgX1 receptor; MRGX1-HEK293 calcium flux, Fluo-4, BAM8-22 antagonism; hits give low values; B-score at 10 µM; actives 1.3% (n = 310,000); AID 588676;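 active = calcium-response B-score plate-corrected more than 3 library SD below zero, starting fluorescence within 5 deviations, no agonist response on first addition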;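 note: peak minus trough fluorescence over baseline after final BAM8-22 challenge near maximal dose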
Target sequence (Q96LB2 whole entry, looked up): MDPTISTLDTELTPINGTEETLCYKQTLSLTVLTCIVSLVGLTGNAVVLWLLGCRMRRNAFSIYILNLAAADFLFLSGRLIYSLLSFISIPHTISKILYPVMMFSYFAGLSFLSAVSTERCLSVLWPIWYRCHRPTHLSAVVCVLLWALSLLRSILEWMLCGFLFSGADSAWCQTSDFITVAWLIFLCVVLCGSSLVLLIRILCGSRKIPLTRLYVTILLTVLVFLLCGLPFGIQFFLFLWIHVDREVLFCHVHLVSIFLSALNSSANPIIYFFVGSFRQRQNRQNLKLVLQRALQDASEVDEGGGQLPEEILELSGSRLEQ
MrgX1 allo act = human MrgX1 positive allosteric modulation, primary screen | Q96LB2 | MrgX1-HEK293, Fluo-4 calcium flux, FDSS; hits give high values | B-score at 10 µM | actives 0.63% (n = 310,000);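 active = plate-corrected calcium response at least 3 library SD above typical, normal starting fluorescence, not activating the receptor alone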;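 note: compound read alongside a low EC10 to EC30 dose of BAM8-22 agonist; peak minus trough fluorescence over baseline measured at the second addition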
MrgX1 ag = agonists of human MrgX1 receptor | Q96LB2 | MrgX1-HEK293 cells, Fluo-4 calcium fluorescence, agonist mode; hits give high values | B-score at 10 µM | actives 0.44% (n = 310,000) | AID 588627;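 active = calcium response B-score plate-corrected fluorescence ratio at least 3 library SD, with starting fluorescence B-score inside 5 SD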
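Test system: HEK293 cells stably expressing human MrgX1 receptor; amount: 15,000 cells per well; doses: compound delivered in addition one of three; times: overnight plating before 1 h dye loading; detection: Fluo-4 NW calcium-flux fluorescence, kinetic read; read-out basis: B-scored fluorescence response ratio; controls: positive and negative controls per plate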
Of the large screens only hits and unclear results are named; the others gave an inactive call. An excerpt weighted towards active compounds, which were near 3.5% of everything screened.

CCN(Cc1ccccc1)c1ccc(/C=C(\C#N)c2ccccn2)cc1	none
C=CCNc1nc(Nc2ccc(-c3nc4ccccc4o3)cc2)nc(N2CCOCC2)n1	RGS4 act -7.1
CC12CCC(C/C1=N/NC(=O)Nc1ccccc1)C2(C)C (stereo unspecified)	MrgX1 allo act 12.7
O=C(/C(N=Nc1cccc(C(F)(F)F)c1)=C(/O)c1cccs1)C(F)(F)F	RGS4 act -9.2
Cc1cccc(NC2=C(NCCO)C(=O)c3ccccc3C2=O)c1	MrgX1 antagonist -5.5
O=C(CSc1nc(-c2ccccc2)nn1C(=O)c1ccccc1)Nc1cccc([N+](=O)[O-])c1	MrgX1 antagonist -4.79
Cc1ccc(C)c(NC(=S)NCCSc2ccc(Cl)cc2)c1	none
O=[N+]([O-])c1cc(-c2nnc(Nc3ccccc3)c3ccccc23)ccc1N1CCOCC1	none
NC(=S)N/N=C\c1ccccc1OCc1ccccc1	MrgX1 antagonist -8.7
CCCOc1ccc(NC(=O)Cc2ccc(S(=O)(=O)N3CCOCC3)s2)cc1OCCC	MrgX1 antagonist -4.7
CC1CN(Cc2ccccc2)C(C)CC1O (stereo unspecified)	none
COc1ccc(NC(=O)/C=C/c2ccccc2)c([N+](=O)[O-])c1	MrgX1 antagonist -7.1
COc1ccc(CNCc2c(O)c(Cl)cc3c(C)c(C)c(=O)oc23)c(OC)c1	none
O=C(NCc1ccccc1Cl)c1cc(C(=O)C2CC2)c[nH]1	none
CCOc1ccc(N(C)c2ccc(/C=C3/SC(=S)NC3=O)cc2)cc1	MrgX1 ag 35.2
O=C1C=CC(=O)N1c1cccc(-c2ccccc2)c1	RGS4 act -9.46
CCOC(=O)c1ccccc1NC(=O)c1cn(-c2ccc(C)c(C)c2)c(=O)c2ccccc12	none
CCOc1ccccc1N1CC(C(=O)NCCOc2ccccc2OC)CC1=O (stereo unspecified)	none
Cn1c(=O)c(Nc2ccc(Cl)cc2)c2c3c(cccc31)C(=O)c1ccccc1-2	RGS4 act -7
N#C/C(=C\c1ccc2c(c1)OCCO2)C(=O)Nc1nccs1	MrgX1 ag 52
O=C(COc1ccc(Cl)cc1Cl)NNC(=S)NCc1ccco1	RGS4 act -7.1, MrgX1 allo act 13
CCOc1ccc2oc(C(=O)NNC(=O)c3csc(N4CCOCC4)n3)c(C)c2c1	none
COc1ccc(S(=O)(=O)/N=C2/C=CC(=O)C(C)=C2C)cc1	none
O=C1N/C(=C\c2ccc(N3CCOCC3)c(F)c2)C(=O)N1Cc1ccccc1	MrgX1 antagonist -8.6
O=[N+]([O-])/C=C/c1c(OCc2ccccc2)ccc2ccccc12	RGS4 inh 13.1
Cc1ccc(NC(=O)CCC(=O)NNC(=O)c2ccccc2)c(C)c1	none
CCCCC1C(=O)CC[C@H]2[C@@H]1CC(=O)[C@@H]2C/C=C\CCCC(=O)O (stereo partly specified)	none
CC1CC(CC(=O)NC(=S)Nc2ccccc2Cl)C(=O)O1 (stereo unspecified)	none
CC(NC(=O)COC(=O)CCc1nc(=O)c2ccccc2n1C)c1ccccc1 (stereo unspecified)	none
COc1ccc(CCN(C)C(=O)c2cc(-c3ccccc3)nc3ccc(C)cc23)cc1OC	none
COc1ccc(/C=N/Nc2cc(C)nc3c(C)cccc23)cc1	MrgX1 antagonist -4.6
CC1=N/C(=C/c2ccc([N+](=O)[O-])cc2)C(=O)N1c1ccc(Cl)cc1Cl	MrgX1 allo act 15.1
Cc1ccc(CS(=O)Cc2ccc(C(=O)N3CCN(C4CCCCC4)CC3)o2)cc1 (stereo unspecified)	none
Cc1cccc(C)c1Nc1nnc(SCC(=O)c2ccc(Br)s2)s1	RGS4 act -7.7
Cc1ccc(-c2ccc(/C=C3\SC(N4CCOCC4)=NC3=O)o2)cc1	none
C=CCn1c2ccccc2c2nnc(SCCN3CCCCC3)nc21	RGS4 act -7.35
O=C1CCCC(O)=C1Sc1ccccc1C(=O)O	none
Cc1c(C)c(C)c(CO/N=C/c2cccs2)c(C)c1C	MrgX1 allo act 8.2
COc1ccc(/C=C2\C(=O)ON=C2c2cccc([N+](=O)[O-])c2)cc1	RGS4 inh 6.8
S=C(Nc1ccccc1)Nc1cc(Cl)ccc1Oc1ccccc1	MrgX1 allo act 9.1
COc1cc(/C=C2/C(=O)N(c3cccc(Br)c3)N=C2C)cc(OC)c1O	MrgX1 ag 62
Cc1cc(C)c(S(=O)(=O)N2CCCCC2C(=O)O)c(C)c1 (stereo unspecified)	none
CN(C)c1ccc(/C=N/N=C(N)N)cc1[N+](=O)[O-]	MrgX1 ag 36.7
COC(=O)c1c(NC(=S)Nc2ccc(F)cc2[N+](=O)[O-])sc2c1CCCCC2	MrgX1 allo act 8.9
Cc1ccc(S(=O)(=O)N(CC(=O)Nc2cccc(N(C)S(C)(=O)=O)c2)c2ccc(Cl)c(Cl)c2)cc1	RGS4 act -10.6
CCOC(=O)NN1C(=O)c2ccccc2NC1c1ccc(OC)cc1 (stereo unspecified)	none
CC(=O)Nc1cccc(NC(=O)CSc2nc(=O)n3cccc(C)c3n2)c1	none
Cc1ccc(C(=O)NCC(=O)NCC(=O)OCC(=O)c2cccs2)cc1	none
O=C(CSc1nnc2ccccn12)Nc1nsc(-c2ccccc2)n1	none
CCOC(=O)c1ccc2c(c1)n(CC)c(/C=C/N(C)c1ccccc1)[n+]2CC	MrgX1 antagonist -4.97
CCCN1CCN(c2nc(-c3cccs3)nc3ccccc23)CC1	none
Fc1cccc(F)c1-n1c(CN2CCCC2)csc1=S	MrgX1 antagonist -5.1
Cc1c(NC(=O)C(C)Sc2ncnc3ccccc23)c(=O)n(-c2ccccc2)n1C (stereo unspecified)	none
c1ccc2c(c1)CCN(c1ncnc3c1[nH]c1ccccc13)C2	MrgX1 antagonist -8.2
CC(C)C(C(=O)O)N1C(=O)/C(=C/c2cccn2C)SC1=S (stereo unspecified)	none (no result: RGS4 act, RGS4 inh)
Cc1ccccc1SCC(=O)Nc1cc(C(F)(F)F)ccc1N1CCOCC1	MrgX1 allo act 11
CCCS(=O)(=O)c1nnnn1-c1cccc(OC)c1	MrgX1 ag 50
Cc1ccc(NC(=O)CSC(C)C(=O)OCC(=O)N2CCN(C(=O)c3ccco3)CC2)cc1 (stereo unspecified)	none
COc1ccc(S(=O)(=O)N2CCCCCC2)cc1C(=O)N(C)Cc1ccc(Cl)cc1Cl	MrgX1 allo act 14
CCOC(=O)c1c(-c2cccc([N+](=O)[O-])c2)csc1NC(=O)C1CCCCC1	RGS4 act -9.2
COc1ccc(NC(=O)C(=O)c2cn(CC(=O)N3CCCC3)c3ccccc23)cc1	none
CCOc1ccc(C=O)cc1CN1CCCCC1	MrgX1 antagonist -5.83
Cc1onc(-c2c(Cl)cccc2Cl)c1C(=O)NC1CCCCC1	none
